{"data": "Experimental data gathered from unrelated publications", "target": "cAMP-dependent protein kinase catalytic subunit alpha (PRKACA, Homo sapiens, UniProt P17612)", "note": "Lines come from different studies, so protocols differ."}
{"SMILES": "C[C@@H]1CN(c2ccc3ncc(-c4ccc5[nH]nc(C6CC6)c5c4)n3n2)C[C@H](C)O1", "test": "binding, competition with immobilised ligand", "conditions": "0.5 µM", "remaining binding [%]": 100}
{"SMILES": "COc1ncc2cc3ccccc3nc2c1C#N", "test": "cell-free assay, competition with immobilised ligand", "conditions": "5 µM", "remaining binding [%]": 100}
{"SMILES": "c1cnn2ncc(-c3ccnc(N4CCC45COC5)n3)c2c1", "test": "binding", "conditions": "1 µM", "remaining binding [%]": 100}
{"SMILES": "Cc1c(C(=O)O)cc(-c2ccc(C3CCNCC3)cc2)c2ccc(-c3ccc(C(F)(F)F)cc3)cc12", "test": "cell-free assay, competition with immobilised ligand", "conditions": "1 µM", "remaining binding [%]": 100}
{"SMILES": "C=CC(=O)N1CCC(C(=O)NCC(=O)N2CCN(c3nc(-c4cnc(N)nc4C(F)F)nc(N4CCOCC4)n3)CC2)CC1", "test": "binding, competition with immobilised ligand", "conditions": "1 µM", "remaining binding [%]": 100}
{"SMILES": "O=C(NCC1CCOCC1)c1n[nH]cc1NC(=O)c1c(F)cccc1F", "test": "binding, competition with immobilised ligand", "conditions": "1 µM", "remaining binding [%]": 100}
{"SMILES": "O=C(N1CCS(=O)(=O)CC1)N1C[C@H](c2ccc(OC(F)(F)F)cc2)C[C@H](c2nc(C3CC3)no2)C1", "test": "cell-free assay, competition with immobilised ligand", "conditions": "1 µM", "remaining binding [%]": 100}
{"SMILES": "CN(C)c1ncc(F)c(-c2cnn3ncccc23)n1", "test": "binding", "conditions": "1 µM", "remaining binding [%]": 86}
{"SMILES": "COc1cnc(Nc2cccc(S(N)(=O)=O)c2)nc1N1CCN(c2ccccc2)CC1", "test": "binding, competition with immobilised ligand", "conditions": "1 µM", "remaining binding [%]": 100}
{"SMILES": "CCN1CCN(Cc2ccc(C(=O)Nc3ccc(C)c(Oc4ccc5c(c4)CC(=O)N5)c3)cc2C(F)(F)F)CC1", "test": "binding, competition with immobilised ligand", "conditions": "1 µM", "remaining binding [%]": 100}
{"SMILES": "O=C(c1ccc(Nc2ncc(Cl)c(-c3cc4ccccc4s3)n2)cc1)N1CCC(N2CCCC2)CC1", "test": "binding, competition with immobilised ligand", "conditions": "1 µM", "remaining binding [%]": 90}
{"SMILES": "c1ccc(N2CCN(Cc3nc4ccccc4[nH]3)CC2)nc1", "test": "cell-free assay, competition with immobilised ligand", "conditions": "1 µM", "remaining binding [%]": 91}
{"SMILES": "Cc1cnc(Nc2ccc(C(=O)N3CCC(N4CCCC4)CC3)cc2)nc1-c1cc2ccccc2s1", "test": "binding, competition with immobilised ligand", "conditions": "1 µM", "remaining binding [%]": 67}
{"SMILES": "COc1ccc2c(c1)O[C@@H](c1ccc(OC)c(OC)c1)C[C@H]2NC(=O)C1(c2ccc3c(c2)OC(F)(F)O3)CC1", "test": "cell-free assay, competition with immobilised ligand", "conditions": "1 µM", "remaining binding [%]": 100}
{"SMILES": "C[C@@H]1CCN(c2nccc(-c3cnn4ncccc34)n2)C1", "test": "binding", "conditions": "1 µM", "remaining binding [%]": 100}
{"SMILES": "O=C(c1ccc(Nc2ncc(Cl)c(-c3ccc(Cl)s3)n2)cc1)N1CCC(N2CCCC2)CC1", "test": "binding, competition with immobilised ligand", "conditions": "1 µM", "remaining binding [%]": 97}
{"SMILES": "O=C(O)c1cc(-c2ccc(C3CCNCC3)cc2)c2ccc(-c3ccc(C(F)(F)F)cc3)cc2c1", "test": "cell-free assay, competition with immobilised ligand", "conditions": "1 µM", "remaining binding [%]": 100}
{"SMILES": "C[C@@H](c1ccc(-n2cnc3c(N)ncnc32)cc1)N1CCc2nn(C)c(Cc3ccccc3)c2C1=O", "test": "binding, competition with immobilised ligand", "conditions": "0.1 µM", "remaining binding [%]": 100}
{"SMILES": "CN(C)c1nccc(-c2cnc3ncccn23)n1", "test": "binding", "conditions": "1 µM", "remaining binding [%]": 83}
{"SMILES": "Nc1ncc2c(n1)-c1c([nH]c3ccc(C#CC4CC4)cc13)CCCC2", "test": "binding, competition with immobilised ligand", "conditions": "1 µM", "remaining binding [%]": 86}
{"SMILES": "O=C(N[C@H]1CCCCC/C=C\\C2C[C@@]2(C(=O)O)NC(=O)[C@@H]2C[C@@H](Oc3ccncc3)CN2C1=O)OC1CCCC1 (stereo partly drawn)", "test": "cell-free assay, competition with immobilised ligand", "conditions": "1 µM", "remaining binding [%]": 92}
